# Active and inactive are the calls of the source. The rule behind the calls is not given here.
# Tests used:
# A549 = experiment: Antiproliferative activity against human A549 cells assessed as reduction in cell viability measured after 5 days by beckman coulter counting method; format: functional, cell-based; conditions: A549, 120 h
# Outline: (§1)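 Cells kept in DMEM with 10% FBS, 4 mM glutamine, 1 mM sodium pyruvate, penicillin/streptomycin and amphotericin, at 37 °C in 5% CO2. Seeded at 20,000 per well, then exposed to 5 concentrations for 5 days, with DMSO as vehicle. Viable cells counted on a cell viability analyzer. Viability expressed as treated/vehicle count, and IC50 taken from dose-response curves.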
# MDA-MB-231 [1] = experiment: Antiproliferative activity against human MDA-MB-231 cells assessed as reduction in cell viability measured after 5 days by beckman coulter counting method; format: functional, cell-based; conditions: MDA-MB-231, 120 h
# HeLa = experiment: Antiproliferative activity against human HeLa cells assessed as reduction in cell viability measured after 5 days by beckman coulter counting method; format: functional, cell-based; conditions: 120 h
# MCF7 = experiment: Antiproliferative activity against human MCF7 cells assessed as reduction in cell viability measured after 5 days by beckman coulter counting method; format: functional, cell-based; conditions: MCF7, 120 h; outline: as §1
# MDA-MB-231 [2] = experiment: Induction of apoptosis in human MDA-MB-231 cells assessed as viable cells at 1 uM measured after 24 hrs by annexin V-FITC/propidium iodide staining based flow cytometry (reference value: 90.9%); format: functional; conditions: read-out: Activity
# MDA-MB-231 [3] = experiment: Induction of apoptosis in human MDA-MB-231 cells assessed as necrotic cells at 1 uM measured after 24 hrs by annexin V-FITC/propidium iodide staining based flow cytometry (reference value: 4.74%); format: functional
# MDA-MB-231 [4] = experiment: Cell cycle arrest in human MDA-MB-231 cells assessed as accumulation at G2 phase at 1 uM measured after 24 hrs by propidium iodide staining based flow cytometry (reference value: 5.77%); format: functional
# Outline: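 MDA-MB-231 cells were seeded at 5 × 10^5 cells/mL and treated for 24 h. They were then trypsinized and washed twice in cold PBS. Cells were resuspended in PBS, stained with PI for 15 min at room temperature in the dark, and analyzed by flow cytometry.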
# MDA-MB-231 [5] = experiment: Induction of apoptosis in human MDA-MB-231 cells assessed as late apoptotic cells at 1 uM measured after 24 hrs by annexin V-FITC/propidium iodide staining based flow cytometry (reference value: 2.84%); format: functional
# MDA-MB-231 [6] = experiment: Induction of apoptosis in human MDA-MB-231 cells assessed as early apoptotic cells at 1 uM measured after 24 hrs by annexin V-FITC/propidium iodide staining based flow cytometry (reference value: 1.49%); format: functional
# MDA-MB-231 [7] = experiment: Cell cycle arrest in human MDA-MB-231 cells assessed as accumulation at S phase at 1 uM measured after 24 hrs by propidium iodide staining based flow cytometry (reference value: 19.84%); format: functional
# MDA-MB-231 [8] = experiment: Cell cycle arrest in human MDA-MB-231 cells assessed as accumulation at G1 phase at 1 uM measured after 24 hrs by propidium iodide staining based flow cytometry (reference value: 74.39%); format: functional
# 4T1 [9] = experiment: Antitumor activity against mouse 4T1 cells implanted in mouse assessed as tumor growth inhibition at 1 mg/kg, ip administered daily for 12 days relative to control; format: functional; conditions: 4T1, ip, 288 h, time 12 day, read-out: TGI
# Outline: (§2)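 Mice bearing orthotopic 4T1 tumors were randomized into 4 groups (n = 6) once tumors reached about 100 mm2. Groups received vehicle, test compound at 1 or 2 mg/kg, or doxorubicin at 1 mg/kg, given i.p. every day. Body weight and tumor volume were recorded daily. Tumors were excised and weighed at the end, and inhibition was calculated against the saline control.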
# 4T1 [10] = experiment: Antitumor activity against mouse 4T1 cells implanted in mouse assessed as reduction in tumor weight at 1 mg/kg, ip administered daily for 12 days; format: functional, organism-based; conditions: time 12.0 day; outline: as §2
# [11] = Toxicity in mouse implanted with mouse 4T1 cells assessed as change in body weight at 1 mg/kg, ip administered daily for 12 days measured daily during compound dosing; format: organism-based; conditions: in vivo, 288 h, time 12 day; outline: as §2
SMILES,IC50 (A549),IC50 (MDA-MB-231 [1]),IC50 (HeLa),also measured
Cc1ccc(-n2nc(-c3cccc4ccccc34)nc2N2CCOC23C=CC(=O)C=C3)cc1,1520 nM,260 nM,570 nM,
O=C1C=CC2(C=C1)OCC(=O)N2c1nc(-c2ccc3c(c2)OCCO3)nn1-c1ccccc1,170 nM,100 nM,70 nM,
Cc1ccc(-n2nc(-c3ccc4ccccc4c3)nc2N2CCOC23C=CC(=O)C=C3)cc1,2000 nM,160 nM,520 nM,
COc1ccc(/C=C\c2cc(OC)c(OC)c(OC)c2)cc1O [COMBRETASTATIN A4],,,,viability at 1 µM (MDA-MB-231 [2]): 58.6%; Activity (MDA-MB-231 [3]): 12.8%; Activity (MDA-MB-231 [4]): 18.16%; Activity (MDA-MB-231 [5]): 20%; Activity (MDA-MB-231 [6]): 8.57%; Activity (MDA-MB-231 [7]): 27.34%; Activity (MDA-MB-231 [8]): 54.49%
COc1cccc2c1C(=O)c1c(O)c3c(c(O)c1C2=O)C[C@@](O)(C(=O)CO)C[C@@H]3O[C@H]1C[C@H](N)[C@H](O)[C@H](C)O1 [DOXORUBICIN],,,,inhibition in vivo at 1 mg/kg (4T1 [9]): 45.1%; Activity (4T1 [10]): Active; Activity [11]: Non-Toxic
Cc1ccc(-n2nc(-c3ccc4ccccc4c3)nc2N2C(=O)C(C)OC23C=CC(=O)C=C3)cc1 (stereo not given),1210 nM,100 nM,530 nM,
O=C1C=CC2(C=C1)OCC(=O)N2c1nc(-c2ccc3ccccc3c2)nn1-c1ccc(C(F)(F)F)cc1,460 nM,70 nM,390 nM,
CC1OC2(C=CC(=O)C=C2)N(c2nc(-c3ccc4ccccc4c3)nn2-c2ccc3ccccc3c2)C1=O (stereo not given),,60 nM,300 nM,
O=C1C=CC2(C=C1)OCC(=O)N2c1nc(-c2ccc3c(c2)Cc2ccccc2-3)nn1-c1ccc(C(F)(F)F)cc1,180 nM,80 nM,130 nM,
COc1ccc(-n2nc(-c3ccc4ccccc4c3)nc2N2C(=O)C(C)OC23C=CC(=O)C=C3)cc1 (stereo not given),860 nM,50 nM,140 nM,
CC1CN(c2nc(-c3ccc4ccccc4c3)nn2-c2ccccc2)C2(C=CC(=O)C=C2)O1 (stereo not given),320 nM,130 nM,260 nM,
Cn1c(CCCC(=O)O)nc2cc(N(CCCl)CCCl)ccc21 [BENDAMUSTINE],,13300 nM,> 20000 nM,

# Continued, in another order:
IC50 (A549),IC50 (MDA-MB-231 [1]),IC50 (HeLa),SMILES,also measured
320 nM,80 nM,200 nM,O=C1C=CC2(C=C1)OCC(=O)N2c1nc(-c2ccc(F)c3ccccc23)nn1-c1ccccc1,
25.2 nM,0.8 nM,45.3 nM,O=C1C=CC2(C=C1)OCC(=O)N2c1nc(-c2cccc(Cl)c2)nn1-c1ccccc1,IC50 (MCF7): 4.11 nM
170 nM,50 nM,110 nM,O=C1C=CC2(C=C1)OCC(=O)N2c1nc(-c2ccc3ncccc3c2)nn1-c1ccccc1,
250 nM,50 nM,210 nM,O=C1C=CC2(C=C1)OCC(=O)N2c1nc(-c2ccc3ccccc3c2)nn1-c1ccc2ccccc2c1,
180 nM,100 nM,110 nM,CC1OC2(C=CC(=O)C=C2)N(c2nc(-c3cccc4ccccc34)nn2-c2ccccc2)C1=O (stereo not given),
150 nM,70 nM,110 nM,O=C1C=CC2(C=C1)OCC(=O)N2c1nc(-c2ccc3c(c2)Cc2ccccc2-3)nn1-c1ccccc1,
310 nM,70 nM,120 nM,CC1OC2(C=CC(=O)C=C2)N(c2nc(-c3ccc4ccccc4c3)nn2-c2ccccc2)C1=O (stereo not given),
,40 nM,140 nM,Cc1ccc(-n2nc(-c3cccc4ccccc34)nc2N2C(=O)COC23C=CC(=O)C=C3)cc1,
260 nM,60 nM,200 nM,COc1ccc(-n2nc(-c3ccc4ccccc4c3)nc2N2C(=O)COC23C=CC(=O)C=C3)cc1,
100 nM,50 nM,290 nM,O=C1C=CC2(C=C1)OCC(=O)N2c1nc(-c2ccc3ccccc3c2Br)nn1-c1ccccc1,
140 nM,70 nM,120 nM,O=C1C=CC2(C=C1)OCC(=O)N2c1nc(-c2ccc3ccccc3c2)nn1-c1ccccc1,
400 nM,70 nM,720 nM,O=C1C=CC2(C=C1)OCC(=O)N2c1nc(-c2ccc3ccccc3c2)nn1-c1ccc(Cl)cc1,
,230 nM,370 nM,O=C1C=CC2(C=C1)OCCN2c1nc(-c2ccc3ccccc3c2)nn1-c1ccccc1,
130 nM,120 nM,100 nM,Cc1ccccc1-n1nc(-c2cccc3ccccc23)nc1N1C(=O)COC12C=CC(=O)C=C2,
110 nM,30 nM,150 nM,Cc1ccc(-n2nc(-c3ccc4ccccc4c3)nc2N2C(=O)COC23C=CC(=O)C=C3)cc1,
430 nM,110 nM,150 nM,O=C1C=CC2(C=C1)OCCN2c1nc(-c2cccc3ccccc23)nn1-c1ccccc1,
